Test results reported in ChEMBL document CHEMBL4680195, “Negative allosteric modulators of the GluN2B NMDA receptor with phenylethylamine structure embedded in ring-expanded and ring-contracted scaffolds” (Eur J Med Chem, 2020).

Legend:
[1] = molecular target: Glutamate receptor ionotropic, NMDA 2B (Homo sapiens, UniProt Q05586+Q13224); assay: Displacement of [3H]ifenprodil from human GluN2B expressed in mouse L(tk-) cell membranes co-expressing GluN1a incubated for 2 hrs by scintillation counting method; design: species or system L-M(TK-), Cell membrane
[2] = molecular target: Sigma non-opioid intracellular receptor 1 (Cavia porcellus, UniProt Q60492); assay: Displacement of [3H]-(+)-pentazocine from Sigma1 receptor in guinea pig cortex membranes incubated for 120 mins by scintillation counting method; format: cell membranes, Membrane
[3] = Cytoprotective activity against glutamate/glycine-induced cell death in mouse L-M(TK-) cells assessed as increase in cell viability at 10 uM incubated for 30 mins followed by glutamate/glycine stimulation and measured after 6 hrs by LDH assay relative to control; format: functional; conditions: time 6.5 hrs
In short: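 Mouse L(tk-) fibroblasts stably carrying dexamethasone-inducible GluN1a and GluN2B vectors (1:5). Wells blocked with DMEM containing 1% BSA, then given test compound, at least triplicate, 30 min at 37 °C. Glutamate/glycine solution then added, 6 h at 37 °C. LDH in supernatant read with diaphorase/lactate/NAD+/iodonitrotetrazolium mix, 45 min at 37 °C, absorbance 485 nm. Buffer gave total LDH; (S)-ketamine 4 × 10^-5 mol/L was positive control.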

[4] = molecular target: T1, Sigma intracellular receptor 2 (Rattus norvegicus, UniProt Q5U3Y7); assay: Displacement of [3H]DTG from sigma 2 receptor in rat liver membranes incubated for 120 mins by scintillation counting method; format: cell membranes, Membrane
T1 sequence (Q5U3Y7 whole entry): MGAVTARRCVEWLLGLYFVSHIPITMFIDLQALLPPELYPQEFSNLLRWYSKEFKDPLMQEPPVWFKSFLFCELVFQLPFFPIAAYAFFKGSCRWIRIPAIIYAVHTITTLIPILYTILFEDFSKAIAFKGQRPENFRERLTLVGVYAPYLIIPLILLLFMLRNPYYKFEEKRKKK

[5] = Cytoprotective activity against glutamate/glycine-induced cell death in mouse L-M(TK-) cells assessed as increase in cell viability incubated for 30 mins followed by glutamate/glycine stimulation and measured after 6 hrs by LDH assay; format: functional, cell-based
In short: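 Mouse L(tk-) fibroblasts stably carrying dexamethasone-inducible GluN1a and GluN2B vectors (1:5 ratio). Cells preincubated with test compound in DMEM, at least in triplicate, 30 min at 37 °C. Then glutamate/glycine (each 20 µM, stock added) added and incubated 6 h at 37 °C. LDH released into the supernatant read at 485 nm after 45 min at 37 °C. Buffer in place of ligand gave total LDH. (S)-ketamine 4 × 10⁻⁵ mol/L was the positive control.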

[6] = molecular target: Glutamate receptor ionotropic, NMDA 2B (Rattus norvegicus) (UniProt Q00960); assay: Negative allosteric inhibition of rat GluN2B expressed in Oocytes co-expressing GluN1a at 10 uM at -70 mV holding potential by two electrode voltage-clamp assay relative to control; conditions: filed as negative allosteric modulator
[7] = molecular target: Glutamate receptor ionotropic, NMDA 2B (Rattus norvegicus) (UniProt Q00960); assay: Negative allosteric inhibition of rat GluN2B expressed in Oocytes co-expressing GluN1a at 1 uM at -70 mV holding potential by two electrode voltage-clamp assay relative to control; conditions: filed as negative allosteric modulator
[8] = molecular target: Sigma intracellular receptor 2 (Homo sapiens, UniProt Q5BJF2); assay: Binding affinity to Sigma 2 receptor (unknown origin)
Sigma intracellular receptor 2 (Homo sapiens, UniProt Q5BJF2), sequence (Q5BJF2 whole entry): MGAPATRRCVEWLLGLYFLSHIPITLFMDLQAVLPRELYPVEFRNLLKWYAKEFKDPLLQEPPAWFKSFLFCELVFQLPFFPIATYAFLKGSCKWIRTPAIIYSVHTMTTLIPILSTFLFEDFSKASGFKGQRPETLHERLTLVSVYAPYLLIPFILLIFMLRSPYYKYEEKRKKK

Glutamate receptor ionotropic, NMDA 2B, sequence (Q13224 whole entry, one chain of several): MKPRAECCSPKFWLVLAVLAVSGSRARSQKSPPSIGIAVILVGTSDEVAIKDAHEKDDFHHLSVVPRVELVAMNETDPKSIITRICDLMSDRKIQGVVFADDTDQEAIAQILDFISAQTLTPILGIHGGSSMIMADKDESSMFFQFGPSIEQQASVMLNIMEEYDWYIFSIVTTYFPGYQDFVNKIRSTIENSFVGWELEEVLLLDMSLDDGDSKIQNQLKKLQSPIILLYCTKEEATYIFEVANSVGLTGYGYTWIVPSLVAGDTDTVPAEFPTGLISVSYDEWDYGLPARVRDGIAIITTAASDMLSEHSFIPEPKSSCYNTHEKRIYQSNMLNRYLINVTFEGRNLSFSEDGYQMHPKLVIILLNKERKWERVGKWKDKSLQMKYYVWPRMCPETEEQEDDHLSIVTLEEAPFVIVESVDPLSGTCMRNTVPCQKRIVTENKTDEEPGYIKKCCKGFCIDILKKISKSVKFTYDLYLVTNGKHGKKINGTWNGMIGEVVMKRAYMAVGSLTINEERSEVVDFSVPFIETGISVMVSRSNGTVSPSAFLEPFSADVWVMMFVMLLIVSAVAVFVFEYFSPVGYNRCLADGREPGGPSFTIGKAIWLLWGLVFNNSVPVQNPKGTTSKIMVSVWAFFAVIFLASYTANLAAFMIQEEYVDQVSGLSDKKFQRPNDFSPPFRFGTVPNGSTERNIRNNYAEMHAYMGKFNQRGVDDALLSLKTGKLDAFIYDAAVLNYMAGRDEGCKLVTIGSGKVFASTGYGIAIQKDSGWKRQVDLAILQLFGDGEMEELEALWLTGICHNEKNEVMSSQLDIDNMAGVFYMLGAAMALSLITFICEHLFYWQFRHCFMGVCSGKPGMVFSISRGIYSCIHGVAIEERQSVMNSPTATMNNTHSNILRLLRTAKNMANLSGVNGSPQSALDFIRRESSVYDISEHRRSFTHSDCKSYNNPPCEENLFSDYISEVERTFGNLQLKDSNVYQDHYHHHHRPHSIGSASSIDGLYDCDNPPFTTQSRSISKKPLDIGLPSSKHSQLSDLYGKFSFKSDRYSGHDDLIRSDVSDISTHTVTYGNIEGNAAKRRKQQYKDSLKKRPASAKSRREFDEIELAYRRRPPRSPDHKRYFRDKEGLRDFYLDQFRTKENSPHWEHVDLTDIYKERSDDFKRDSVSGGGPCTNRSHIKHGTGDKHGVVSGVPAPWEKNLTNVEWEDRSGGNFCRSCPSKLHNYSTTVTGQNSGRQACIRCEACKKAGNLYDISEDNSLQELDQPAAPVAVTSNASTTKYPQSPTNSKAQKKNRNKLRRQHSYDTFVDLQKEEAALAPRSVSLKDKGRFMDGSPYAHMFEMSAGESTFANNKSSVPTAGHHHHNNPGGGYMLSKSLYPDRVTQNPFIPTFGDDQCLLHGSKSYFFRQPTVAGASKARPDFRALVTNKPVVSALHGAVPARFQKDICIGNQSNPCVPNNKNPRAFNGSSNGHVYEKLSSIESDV
Sigma non-opioid intracellular receptor 1, sequence (Q60492 whole entry): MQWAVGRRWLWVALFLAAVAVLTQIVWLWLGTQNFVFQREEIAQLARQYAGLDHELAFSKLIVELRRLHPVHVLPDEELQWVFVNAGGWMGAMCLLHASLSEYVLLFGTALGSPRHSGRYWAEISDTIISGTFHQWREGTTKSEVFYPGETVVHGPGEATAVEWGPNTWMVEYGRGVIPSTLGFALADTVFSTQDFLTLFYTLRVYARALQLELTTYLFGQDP
Glutamate receptor ionotropic, NMDA 2B (Rattus norvegicus), sequence (Q00960 whole entry, looked up): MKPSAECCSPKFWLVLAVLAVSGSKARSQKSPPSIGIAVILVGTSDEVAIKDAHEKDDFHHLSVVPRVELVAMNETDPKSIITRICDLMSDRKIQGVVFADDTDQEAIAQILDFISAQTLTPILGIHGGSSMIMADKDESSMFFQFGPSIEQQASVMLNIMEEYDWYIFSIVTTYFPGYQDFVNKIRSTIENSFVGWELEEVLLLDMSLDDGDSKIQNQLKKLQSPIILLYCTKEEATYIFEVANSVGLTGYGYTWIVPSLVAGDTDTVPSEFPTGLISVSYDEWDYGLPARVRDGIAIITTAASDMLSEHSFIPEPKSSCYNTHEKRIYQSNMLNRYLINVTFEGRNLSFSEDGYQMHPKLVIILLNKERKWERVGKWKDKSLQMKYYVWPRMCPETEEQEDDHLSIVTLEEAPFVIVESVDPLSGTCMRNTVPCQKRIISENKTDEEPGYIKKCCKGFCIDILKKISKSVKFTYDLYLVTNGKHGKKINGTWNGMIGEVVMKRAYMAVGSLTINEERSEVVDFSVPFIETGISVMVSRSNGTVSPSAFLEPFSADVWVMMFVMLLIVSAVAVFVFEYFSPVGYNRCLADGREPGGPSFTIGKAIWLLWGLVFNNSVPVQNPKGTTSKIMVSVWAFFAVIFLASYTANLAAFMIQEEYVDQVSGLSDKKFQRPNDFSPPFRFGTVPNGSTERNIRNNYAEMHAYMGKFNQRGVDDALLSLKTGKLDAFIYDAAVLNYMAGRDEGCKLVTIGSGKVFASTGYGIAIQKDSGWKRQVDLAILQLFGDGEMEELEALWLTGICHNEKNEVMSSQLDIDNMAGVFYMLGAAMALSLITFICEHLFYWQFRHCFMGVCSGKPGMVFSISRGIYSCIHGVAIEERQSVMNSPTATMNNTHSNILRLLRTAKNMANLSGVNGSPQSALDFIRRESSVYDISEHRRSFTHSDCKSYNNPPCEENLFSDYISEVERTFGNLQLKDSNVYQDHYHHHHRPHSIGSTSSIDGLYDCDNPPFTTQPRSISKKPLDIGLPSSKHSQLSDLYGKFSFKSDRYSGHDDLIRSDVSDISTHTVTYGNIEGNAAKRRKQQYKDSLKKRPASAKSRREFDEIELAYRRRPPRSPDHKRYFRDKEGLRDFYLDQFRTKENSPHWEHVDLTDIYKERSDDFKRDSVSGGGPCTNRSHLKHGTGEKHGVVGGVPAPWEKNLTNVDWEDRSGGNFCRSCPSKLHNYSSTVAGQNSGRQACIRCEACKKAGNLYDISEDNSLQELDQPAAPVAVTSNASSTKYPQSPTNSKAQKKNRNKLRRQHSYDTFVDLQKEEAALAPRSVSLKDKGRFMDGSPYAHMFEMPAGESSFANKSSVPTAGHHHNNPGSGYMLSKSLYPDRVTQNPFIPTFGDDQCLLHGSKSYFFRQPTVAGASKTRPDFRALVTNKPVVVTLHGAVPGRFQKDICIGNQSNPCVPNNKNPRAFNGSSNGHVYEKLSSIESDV

Row | SMILES | Ki [1] | Ki [2] | Activity [3] | Ki [4] | IC50 [5] | inhibition [6] | inhibition [7] | Ki [8]
1 | c1ccc(CC2CCN(C3Cc4ccccc4C3)CC2)cc1 | 3.2 nM | 51 nM | 7% | 28 nM |  |  |  | 
2 | c1ccc(CCCCNC2Cc3ccccc3C2)cc1 | 66 nM | 31 nM |  | 150 nM |  |  |  | 
3 | c1ccc(CCCNC2CCc3ccccc3C2)cc1 (centres undefined) | 163 nM | 59 nM | 30% | 29 nM |  |  |  | 
4 | c1ccc(CCNC2Cc3ccccc3C2)cc1 | 455 nM | 168 nM |  | 694 nM |  |  |  | 
5 | c1ccc(C2CCN(C3CCc4ccccc4C3)CC2)cc1 (centres undefined) | 8.4 nM | 1.9 nM |  | 2.9 nM |  |  |  | 
6 | c1ccc(C2CCN(C3Cc4ccccc4C3)CC2)cc1 | 4.5 nM | 44 nM |  | 25 nM |  |  |  | 
7 | c1ccc(CCCN2CCCc3ccccc3CC2)cc1 | 36 nM | 17 nM |  | 178 nM | 7800 nM |  |  | 
8 | c1ccc(CCCNC2CCc3ccccc3CC2)cc1 |  |  | 29% |  |  |  |  | 
9 | c1ccc(CCCCN2CCCc3ccccc3CC2)cc1 | 32 nM | 22 nM |  | 50 nM | 890 nM | 60% | 8% | 
10 | c1ccc(CCCNC2Cc3ccccc3C2)cc1 | 117 nM | 58 nM | 31% | 38 nM |  |  |  | 
11 | c1ccc(CNC2CCc3ccccc3C2)cc1 (centres undefined) | 4000 nM | 285 nM |  | 65 nM |  |  |  | 
12 | Oc1ccc2c(c1)CCN(CCCCc1ccccc1)CC2O (centres undefined) |  |  |  |  |  |  |  | > 10000 nM
13 | c1ccc(CCCCNC2CCc3ccccc3C2)cc1 (centres undefined) | 266 nM | 46 nM |  | 50 nM |  |  |  | 
14 | c1ccc(CCNC2CCc3ccccc3C2)cc1 (centres undefined) | 237 nM | 51 nM |  | 70 nM |  |  |  | 
15 | CC(C(O)c1ccc(O)cc1)N1CCC(Cc2ccccc2)CC1 (centres undefined) [IFENPRODIL] |  |  |  |  | 590 nM |  |  | 
16 | c1ccc(CC2CCN(C3CCc4ccccc4C3)CC2)cc1 (centres undefined) | 8 nM | 6 nM |  | 2.1 nM |  |  |  | 
